Compound activity from PubChem BioAssay.
OX1R antag-1: OX1R (HCRTR1) antagonists, primary screen, fluorescence, CHO/OX1R cells, Fluo-8 calcium, orexin A. Orexin/Hypocretin receptor type 1 (Homo sapiens), O43613. inhibition, % at 5 µM. AID 434989, 2010. Fluo-8 calcium fluorescence. hit rate 0.43% among 330,000;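 active = inhibition above its plate's threshold, mean inhibition of all tested compounds on the plate plus 3 SD, cut at about 37% in these data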;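 note: 0% = orexin A challenge wells and 100% = SB-334867-A antagonist wells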
TAAR1 agonist: human TAAR1 agonists, primary screen, Fluo-8 calcium fluorescence, CHO RD-HGA16 cells. AID 624467, 2012. activation, % at 3 µM. vehicle wells 0%, saturating PEA agonist 100%. hit rate 0.99% among 360,000. Trace amine-associated receptor 1 (Homo sapiens), Q96RJ0;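 active = activation above the mean activation of all test compounds in the run plus 3 SD, cut at about 38% in these data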
Target sequence (Q96RJ0 whole entry, looked up): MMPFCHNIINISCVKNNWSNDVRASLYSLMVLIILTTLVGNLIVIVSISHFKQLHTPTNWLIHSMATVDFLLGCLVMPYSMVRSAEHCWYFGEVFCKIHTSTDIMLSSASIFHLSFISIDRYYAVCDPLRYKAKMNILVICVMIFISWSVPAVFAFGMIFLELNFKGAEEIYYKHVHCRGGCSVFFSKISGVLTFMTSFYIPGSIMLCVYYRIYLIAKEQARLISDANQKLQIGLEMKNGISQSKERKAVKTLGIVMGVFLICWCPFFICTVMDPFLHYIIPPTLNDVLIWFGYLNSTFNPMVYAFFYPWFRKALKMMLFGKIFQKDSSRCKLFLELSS
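Repeats: no replicates (n 1) | Material: CHO-derived RD-HGA16 cells with stable Gα16 and human TAAR1 | Technique: Kinetic Fluo-8 calcium fluorescence | Schedule: 17-24 h seeding, 75 min 37 °C dye, 30 min RT | Evaluation: % activation from peak over basal fluorescence ratio, DMSO-to-PEA scaled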
TAAR1 antag: human TAAR1 antagonists, primary screen, Fluo-8 calcium fluorescence, CHO RD-HGA16 cells. Trace amine-associated receptor 1 (Homo sapiens), Q96RJ0. antagonist. inhibition, % at 3 µM. hit rate 1.5% among 360,000;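 active = inhibition above a per-plate cutoff, the mean inhibition of test compounds on that plate plus 3 SD, cut at about 49% in these data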;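 note: 0% = DMSO plus EC80 beta-PEA response and 100% = DMSO alone without agonist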
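Material: CHO RD-HGA16 cells bearing hTAAR1; compound dosing: one-point dosing, 3 µM nominal final; schedule: dye loading 75 min at 37 °C, then 30 min room temperature; measured by: calcium fluorescence with Fluo-8; control set: vehicle and agonist controls; replication: n of 1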
OX1R antag-2: antagonists of human orexin 1 receptor (OX1R) | hit rate 1.8% among 330,000 | OX1R-expressing cells, FRET antagonist read-out | inhibition, % at 6.6 µM | AID 485270, 2010 | Orexin/Hypocretin receptor type 1 (Homo sapiens), O43613; in the data active = inhibition mostly above about 38%, no sharp cut-off; inactive = mostly below about 40%;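 note: 0% = agonist challenge alone and 100% = reference antagonist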
GPR7 antag: GPR7 receptor antagonists, primary screen, cell-based, fluorescence, single concentration | Neuropeptides B/W receptor type 1 (Homo sapiens), P48145 | GPR7-expressing cells, fluorescence antagonist assay | inhibition, % at 4.4 µM | hit rate 1.1% among 290,000 | AID 1861, 2009; in the data active = inhibition above about 16%, passing the limit was not always enough;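 note: cells stimulated with the agonist NPW; 0% = agonist with vehicle and 100% = vehicle without agonist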
Target sequence (P48145 whole entry, looked up): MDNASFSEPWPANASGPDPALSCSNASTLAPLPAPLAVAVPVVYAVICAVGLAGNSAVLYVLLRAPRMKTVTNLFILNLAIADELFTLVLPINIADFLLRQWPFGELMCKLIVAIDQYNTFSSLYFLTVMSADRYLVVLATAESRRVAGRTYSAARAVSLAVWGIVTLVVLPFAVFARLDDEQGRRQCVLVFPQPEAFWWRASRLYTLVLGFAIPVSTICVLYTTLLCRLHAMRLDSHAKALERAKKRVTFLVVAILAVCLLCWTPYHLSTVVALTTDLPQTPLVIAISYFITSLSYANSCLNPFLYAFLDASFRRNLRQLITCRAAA
CHO parental Ca: ATP-evoked calcium signal inhibitors, parental CHO, primary screen, counter-screen for OX1R antagonist project, cell-based, fluorescence, Fluo-8 calcium dye; parental CHO-K1, ATP-induced calcium, Fluo-8 fluorescence; inhibition, % at 5.6 µM; hit rate 0.63% among 330,000;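 active = inhibition above that plate's mean sample inhibition plus 3 SD, cut at about 26% in these data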;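 note: 0% = ATP-challenged DMSO wells and 100% = DMSO wells without ATP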
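Assay system: parental CHO cells; Read-out basis: percent inhibition of ATP-evoked calcium rise, normalized to controls; Benchmarks: ATP and no-ATP DMSO wells; Compound dosing: single nominal dose of 5.6 µM per compound; Signal: Fluo-8 calcium dye fluorescence; Also added: ATP as calcium-mobilizing challenge; Repeats: singlicate.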
* hit, by the source's call; / = no result given. Sampled rows, rich in hits. Any-hit rate of the full collection: about 4.6%.

SMILES	OX1R antag-1	TAAR1 agonist	TAAR1 antag	OX1R antag-2	GPR7 antag	CHO parental Ca
COc1cc(C(=S)N2CCOCC2)ccc1OC(=O)c1ccccc1[N+](=O)[O-]	8.8	13.1	21.6	61.1*	-16.9	-8.9
COc1ccc(COc2cc(-c3cccc(OC)c3)nc3ccc(NC(C)=O)cc23)cc1	-9.3	5.0	58.8*	28.2	4.7	-8.3
Cc1ccc(N/C(SCc2ccccc2C)=C(/C#N)C(=O)NCc2ccco2)cc1C	-11.1	-0.3	63.5*	14.1	-6.3	-22.5
O=C(Cc1cccs1)NNC(=O)c1ccccc1Cl	-1.3	2.1	14.9	-3.0	/	-1.5
CC(C)C(NS(=O)(=O)c1cccc2nsnc12)C(=O)Nc1nccs1 (configuration not stated)	-10.8	-0.5	5.2	36.6	3.6	-10.7
CCOC(=O)C(NCc1ccc2c(c1)OCO2)(NC(=O)CC)C(F)(F)F (configuration not stated)	-18.9	3.9	-8.3	1.1	-5.8	-21.8
COc1ccccc1CNS(=O)(=O)c1cccc2nsnc12	5.9	9.6	-13.4	38.6	-19.3	-7.7
COC(=O)[C@]12C[C@H](CC(=O)N3CCCC3)C(=O)N(Cc3ccc4c(c3)OCO4)C1=C[C@H](COCc1ccccc1)O[C@@H]2C	/	-1.2	-18.4	/	/	/
O=c1[nH]cnc2scc(-c3ccc(-c4ccccc4)cc3)c12	-2.3	10.0	49.7*	27.8	-7.9	-1.2
Cn1c(C(=O)Nc2ccc3c(c2)OCO3)cc2c(=O)n(C)c3ccccc3c21	-10.7	1.2	-1.0	12.3	-7.9	-6.6
Cc1ccsc1/C=N/NC(=O)c1ccncc1	-12.6	3.5	-4.9	11.1	-1.4	1.7
CCCCSc1ccc2nc(-c3ccc(C#N)cc3)cn2c1	-34.4	19.4	50.5*	22.2	11.5	1.0
COc1ccc(-c2cc(C(=O)NCc3ccco3)c3ccccc3n2)c(OC)c1	-25.9	5.0	17.3	3.8	7.6	-15.2
Cc1ccc2nc(-c3ccc(NC(=O)CN(c4ccccc4C)S(C)(=O)=O)cc3)sc2c1	-0.8	0.8	33.5	12.1	0.5	27.1
Clc1ccc2[nH]c3c(N4CCC5(CC4)OCCO5)ncnc3c2c1	23.7	/	/	81.5*	9.8	30.9
CCCCn1c(N)c(N(CCOC)C(=O)c2ccc(NC3CC3)c([N+](=O)[O-])c2)c(=O)[nH]c1=O	-17.8	0.2	-12.0	47.2*	/	-33.2
COc1ccc(S(=O)(=O)N2CCCOC2CNC(=O)C(=O)NCCc2ccco2)cc1C (configuration not stated)	8.9	2.0	-13.6	69.6*	-6.0	-2.8
CN1CCN(c2ccc([N+](=O)[O-])cc2S(=O)(=O)N2CCOCC2)CC1	-12.6	9.2	6.3	94.4*	3.2	1.0
COc1cc(OC)c(NC(=O)NNC(=O)C(=O)NC2CC2)cc1Cl	/	-0.5	-4.6	/	/	/
Cc1cc(NC(=O)NCc2ccco2)ccc1NC(=O)NCc1ccco1	/	2.0	-4.3	/	/	/
O=C(Nc1ccc2c(c1)OCCO2)c1ccc(Br)c(S(=O)(=O)N2CCOCC2)c1	/	17.5	54.0*	/	2.4	/
Cc1ccc(SCC(=O)OCC(=O)N(C)CC(=O)Nc2ccc(F)cc2)cc1C	-25.7	112.7*	42.4	16.9	/	-24.8
C/C(=N\NC(=O)c1ccccc1)c1ccc(N2CCOCC2)cc1	-3.3	-0.8	4.0	14.6	6.0	5.3
CCc1cc(-c2nnn(CCC3COCCO3)c2C(C)(C)O)ccc1-c1cn(CCc2c[nH]c3ccccc23)nn1 (configuration not stated)	/	10.7	32.0	/	/	/
Cc1cc(C)nc(-n2nc(C)cc2NC(=O)CN2CCc3ccccc3C2)n1	-27.9	42.9*	-0.1	12.1	-3.2	-29.5
SMILES	OX1R antag-1	TAAR1 agonist	TAAR1 antag	OX1R antag-2	GPR7 antag	CHO parental Ca
COc1cccc(N(CC(=O)NC2CCCCC2)C(=O)Cn2nnc(-c3ccc(C)o3)n2)c1	/	0.7	-27.5	/	-7.1	/
O=C(CSc1cccc2cccnc12)Nc1ccc(S(=O)(=O)N2CCOCC2)cc1	17.2	1.7	-7.1	15.9	-10.0	38.4*
COc1cc(C(=S)N2CCOCC2)cc(OC)c1OC(=O)c1cccc(C)c1	20.5	-0.8	-5.2	65.6*	-11.1	-16.0
Cc1ccc(NC(=O)Nc2ccc(F)c(Cl)c2)cc1	8.0	8.2	-4.3	37.6	28.9*	68.7*
CCCOc1ccc(-c2csc3nc[nH]c(=O)c23)cc1	-9.0	-0.1	3.9	10.8	13.1	1.4
COc1ccc(O)c(/C=N/n2c(-c3ccco3)csc2=Nc2cccnc2)c1	-12.6	4.1	49.0*	15.7	-8.4	-21.9
Cc1cccc2cc(CN(CC3CCCO3)S(=O)(=O)c3ccccc3)c(=O)[nH]c12 (configuration not stated)	-15.9	10.1	48.8*	6.5	-6.8	-26.4
CCN(c1ccccc1)S(=O)(=O)c1ccc(C(=O)N(C)Cc2cccs2)cc1	9.6	11.1	48.6*	12.6	/	2.2
C[C@H](CO)N1C[C@H](C)[C@@H](CN(C)C(=O)OCc2ccccc2)OCc2cn(nn2)CCCC1=O	/	1.5	-13.7	/	/	/
COc1ccc(-c2nc3c(C)cc(Br)cn3c2Cc2cccc(Cl)c2)cc1OC	/	-1.5	-22.8	/	/	/
Cc1ccc(/C=C/c2ccc(N(C)C)cc2)[n+](C)c1	-7.7	1.5	11.2	39.5*	0.1	14.6
Cc1ccc(NC(=O)c2cc(N3C(=O)C=CC3=O)ccc2N2CCOCC2)cc1Cl	25.5	30.1	51.2*	5.5	-4.9	5.6
Cc1nc2nc(-c3cccs3)[nH]c2cc1Br	-0.3	3.3	-27.7	42.6*	/	-4.6
O=C(CN1CCCCC1)Nc1nc(-c2ccc(F)c(F)c2)cs1	-17.3	12.8	49.2*	13.5	-5.7	0.7
CC(S(=O)(=O)c1ccccc1)S(=O)(=O)c1ccccc1	/	1.7	-11.3	/	/	/
O=Cc1c[nH]c2ccc(S(=O)(=O)N3CCCCC3)cc12	/	1.9	-8.6	/	/	/
O=C(NCCN1CCOCC1)c1ccccc1N1C(=O)[C@@H]2Cc3c([nH]c4ccccc34)C(c3ccccc3)N2C1=O (some centres not stated)	-22.1	7.1	37.7	1.3	5.7	-14.0
CN(C)c1ccc(S(=O)(=O)NCC(=O)NCCC2=CCCCC2)cc1[N+](=O)[O-]	-9.4	1.7	-5.1	8.9	/	-6.7
Cc1cc(C)c(NC(=O)C2CCCN2CCOC(=O)c2ccccc2)c(C)c1 (configuration not stated)	6.9	4.9	-8.0	73.2*	7.1	-2.7
COc1ccc(-c2cc(NC=O)c3ncc(-c4ccc(C(C)=O)cc4)n3c2)cc1OC	/	7.8	25.8	/	/	/
Cc1c(C(=O)Nc2ccc3c(c2)OCCO3)sc2nc(-c3ccccc3)cn12	67.5*	10.5	64.4*	65.6*	7.3	45.6*
Cc1cccc2cc(C#N)c(SCC(=O)N3CC(=O)Nc4ccccc43)nc12	14.3	4.7	12.7	70.6*	1.6	0.1
